{"source": "paper PMC9298613", "about": "(Journal of Food and Drug Analysis, 2018)", "key": {"[1]": {"experiment": "Pharmacokinetics of APZ in rat plasma", "format": "in vivo, Wistar rats"}, "[2]": {"tested_on": "CYP3A2", "experiment": "Western blot of hepatic CYP3A2 protein expression", "format": "in vivo, Wistar rats", "conditions": "for Reduction of CYP3A2 protein: rat received SA, compared with rats received APZ alone", "how_it_was_run": "(§1)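 Wistar rats (190–210 g, n = 6/group), food withheld 12 h beforehand. Antipsychotic test compound 3 mg/kg p.o. once on day 15 or daily for 15 days; controls given oral saline for 15 days. After ether euthanasia, liver excised. 25 μg hepatic protein run on 10% SDS gel, transferred to PVDF, primary antibody overnight at 4 °C, HRP secondary 60 min. Chemiluminescence, densitometry, β-actin also probed. Mean ± SD, ANOVA/Dunnett.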"}, "[3]": {"tested_on": "CYP2D6", "experiment": "Western blot of hepatic CYP2D6 protein expression", "format": "in vivo, Wistar rats", "conditions": "for Reduction of CYP2D6 protein: rat received SA, compared with rats received APZ alone", "how_it_was_run": "as §1"}, "[4]": {"tested_on": "CYP3A2 and CYP2D6", "experiment": "Hepatic CYP3A2 and CYP2D6 protein expression, summary statements", "format": "in vivo, Wistar rats", "conditions": "APZ after single or multiple dosing", "how_it_was_run": "as §1"}, "[5]": {"conditions": "at steady state; cited from earlier work"}, "[6]": {"conditions": "administration of SA, in contrast to rats treated with multiple doses of APZ, p <0.05"}, "[7]": {"conditions": "animals treated with SA for 15 days, compared to rats treated with a single dose of APZ"}, "[8]": {"conditions": "APZ 3 mg/kg p.o. daily for 15 days (multiple doses), with or without SA 20 mg/kg p.o. for 15 days, mean ± SD, n = 6"}, "[9]": {"conditions": "Wistar, rat, plasma, po, 3 mg/kg"}, "[10]": {"conditions": "multiple dose of APZ 3 mg/kg p.o. 15 days, compared to normal controls, p < 0.05"}, "[11]": {"conditions": "single dose of APZ 3 mg/kg p.o., liver, compared with normal controls, p <0.05"}}}
{"smiles": "COc1cc(C=CC(=O)O)cc(OC)c1O", "note": "[SA, 3,5-dimethoxy-4-hydroxycinnamic acid]", "values": [{"measurement": "Change in T1/2 of APZ on co-administration of SA (in words)", "setting": "[1]; APZ single dose, SA 20 mg/kg p.o. for 15 days, compared with APZ alone", "result": "without a significant change"}, {"measurement": "Reduction in hepatic expression of CYP3A2", "setting": "[2]; [6]", "result": 54.68, "unit": "%"}, {"measurement": "Reduction of CYP3A2 hepatic protein", "setting": "[2]; [7]", "result": 31.57, "unit": "%"}, {"measurement": "Reduction of CYP3A2 protein", "setting": "[2]; multiple dose study, p <0.05", "result": 73.75, "unit": "%"}, {"measurement": "Reduction of CYP3A2 protein", "setting": "[2]; single dose study, p <0.05", "result": 50.52, "unit": "%"}, {"measurement": "Reduction in hepatic expression of CYP2D6", "setting": "[3]; [6]", "result": 65.76, "unit": "%"}, {"measurement": "Reduction of CYP2D6 hepatic protein", "setting": "[3]; [7]", "result": 34.06, "unit": "%"}, {"measurement": "Reduction of CYP2D6 protein", "setting": "[3]; multiple dose study, p <0.05", "result": 71.15, "unit": "%"}, {"measurement": "Reduction of CYP2D6 protein", "setting": "[3]; single dose study, p <0.05", "result": 53.84, "unit": "%"}]}
{"smiles": "O=C1CCc2ccc(OCCCCN3CCN(c4cccc(Cl)c4Cl)CC3)cc2N1", "note": "[APZ, 7-[4-[4-(2,3-dichlorophenyl)-1-piperazinyl]butoxy]-3,4-dihydrocarbostyril]", "values": [{"measurement": "AUMC 0-∞", "setting": "[1]; [8]", "result": "3443.83 ± 234.17", "unit": "ng/ml × h^^2"}, {"measurement": "CL", "setting": "[1]; [8]", "result": "2.28 ± 0.09", "unit": "mL/kg/h"}, {"measurement": "Ke", "setting": "[1]; [8]", "result": "0.04 ± 0.005", "unit": "h⁻¹"}, {"measurement": "Vd", "setting": "[1]; [8]", "result": "65.01 ± 6.53", "unit": "mL/kg"}, {"measurement": "Tmax", "setting": "[1]; [9]", "result": 8, "unit": "h"}, {"measurement": "k el", "setting": "[1]; [9]", "result": "1.11e-05", "unit": "s⁻¹"}, {"measurement": "AUC(0-t)", "setting": "[1]; Wistar, rat, plasma, po, 3 mg/kg, AUC 0-t, APZ 3 mg/kg p.o. daily for 15 days (multiple doses), with or without SA 20 mg/kg p.o. for 15 days, mean ± SD, n = 6", "result": "122 ± 3.45", "unit": "ng·h/mL"}, {"measurement": "AUC(0-inf)", "setting": "[1]; Wistar, rat, plasma, po, 3 mg/kg, AUC 0-∞, APZ 3 mg/kg p.o. daily for 15 days (multiple doses), with or without SA 20 mg/kg p.o. for 15 days, mean ± SD, n = 6", "result": "132 ± 4.85", "unit": "ng·h/mL"}, {"measurement": "Cmax", "setting": "[1]; Wistar, rat, plasma, po, 3 mg/kg, Cmax, APZ 3 mg/kg p.o. daily for 15 days (multiple doses), with or without SA 20 mg/kg p.o. for 15 days, mean ± SD, n = 6", "result": "7.08 ± 0.89", "unit": "ng/mL"}, {"measurement": "MRT inf", "setting": "[1]; Wistar, rat, plasma, po, 3 mg/kg, MRT 0-∞, APZ 3 mg/kg p.o. daily for 15 days (multiple doses), with or without SA 20 mg/kg p.o. for 15 days, mean ± SD, n = 6", "result": "26.1 ± 1.01", "unit": "h"}, {"measurement": "half-life", "setting": "[1]; Wistar, rat, plasma, po, 3 mg/kg, T1/2, APZ 3 mg/kg p.o. daily for 15 days (multiple doses), with or without SA 20 mg/kg p.o. for 15 days, mean ± SD, n = 6", "result": "1190 ± 151", "unit": "min"}, {"measurement": "Enhancement in liver expression of CYP3A2", "setting": "[2]; [10]", "result": 135.29, "unit": "%"}, {"measurement": "Enhancement in CYP3A2 protein expression", "setting": "[2]; [11]", "result": 90, "unit": "%"}, {"measurement": "Enhancement in liver expression of CYP2D6", "setting": "[3]; [10]", "result": 91.17, "unit": "%"}, {"measurement": "Increase in CYP2D6 expression", "setting": "[3]; [11]", "result": 82, "unit": "%"}, {"measurement": "Increases in CYP3A2 and CYP2D6 expressions in hepatic tissues", "setting": "[4]", "result": "2–3 folds"}, {"measurement": "APZ converted to the major metabolite DAPZ", "setting": "[5]", "result": "about 40%"}]}
